The source of these data is ChEMBL document CHEMBL1255364, “Delayed development of linezolid resistance in Staphylococcus aureus following exposure to low levels of antimicrobial agents” (2008).

Assay [1] has as its system Staphylococcus aureus. As to the kind of experiment: Suppression of resistance related recombination in Staphylococcus aureus RN4220 at 0.25 times IC50 at 42 degC.
Assay [2] relates to Staphylococcus aureus. In words: Suppression of drug resistance development in Staphylococcus aureus isolate EMRAS-15 assessed as prolonged length of subculture to develop Linezolid resistance at 4 times MIC and 0.25 times IC50 after 25 days. Type of assay: functional, organism-based. The gist of the method: (§1)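 Stationary-phase MHB cultures were exposed for 6 h to linezolid at 4× MIC, with secondary agent(s) at 0.25× IC50. IC50 was the concentration halving growth rate by culture absorbance. A 5 μl aliquot was transferred to fresh drug-free medium and the cycle repeated. […] Four runs were done, with days to resistance averaged to the nearest day.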

Assay [3] relates to Staphylococcus aureus. In words: Suppression of drug resistance development in recA-deficient Staphylococcus aureus KB103 assessed as prolonged length of subculture to develop Linezolid resistance at 4 times MIC and 0.25 times IC50 after 20 days. Type of assay: functional, organism-based. Summed up:
as §1

Assay [4] relates to Staphylococcus aureus. In words: Suppression of drug resistance development in Staphylococcus aureus RN4220 assessed as prolonged length of subculture to develop Linezolid resistance at 4 times MIC and 0.25 times IC50 after 25 days. It is filed as functional, organism-based. Summed up:
as §1

Assay [5] has as its system Staphylococcus aureus. In words: Suppression of drug resistance development in Staphylococcus aureus RN4220 assessed as assessed as prolonged length of subculture to develop Linezolid resistance at 0.25 times IC50.
The subject of assay [6] is Staphylococcus aureus. In words: Suppression of drug resistance development in LZD intermediate-resistant Staphylococcus aureus KM183 assessed as prolonged length of subculture to develop Linezolid resistance at 4 times MIC and 0.25 times IC50 after 8 days. It is filed as functional, organism-based. The gist of the method: as §1
Assay [7] has as its system Staphylococcus aureus. In words: Antibacterial activity against Staphylococcus aureus KM52 after 18 to 24 hrs by broth microdilution method selected after 16 ug/ml drug exposure for 6 hrs by culture absorbance method. Type of assay: functional. Summed up: (§2)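 Broth microdilution in Mueller-Hinton broth per BSAC guidelines. MIC read as the lowest concentration completely inhibiting visible growth after 18 to 24 h at 37°C. Strains were linezolid-selected derivatives recovered from repeated 6-h linezolid exposure cycles.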
(In general: In broth dilution the organism is exposed to a series of concentrations in liquid medium.)

Assay [8] relates to Staphylococcus aureus. In words: Antibacterial activity against Staphylococcus aureus KM187 after 18 to 24 hrs by broth microdilution method selected after 16 ug/ml drug exposure for 6 hrs by culture absorbance method. It is filed as functional. Summed up:
as §2

In assay [9] the test system is Staphylococcus aureus. As to the kind of experiment: Antibacterial activity against Staphylococcus aureus KM53 after 18 to 24 hrs by broth microdilution method selected after 16 ug/ml drug exposure for 6 hrs by culture absorbance method. It is filed as functional. Summed up: as §2
The subject of assay [10] is Staphylococcus aureus. As to the kind of experiment: Antibacterial activity against Staphylococcus aureus KM51 after 18 to 24 hrs by broth microdilution method selected after 16 ug/ml drug exposure for 6 hrs by culture absorbance method. Type of assay: functional. Summed up:
as §2

For assay [11], the system named is Staphylococcus aureus. In words: Antibacterial activity against Staphylococcus aureus KM183 after 18 to 24 hrs by broth microdilution method selected after 16 ug/ml drug exposure for 6 hrs by culture absorbance method. Type of assay: functional. The gist of the method:
as §2

The subject of assay [12] is Staphylococcus aureus. In words: Antibacterial activity against Staphylococcus aureus KM50 after 18 to 24 hrs by broth microdilution method selected after 16 ug/ml drug exposure for 6 hrs by culture absorbance method. It is filed as functional. Summed up:
as §2

In assay [13] the test system is Staphylococcus aureus. As to the kind of experiment: Suppression of drug resistance development in Staphylococcus aureus RN4220 assessed as assessed as prolonged length of subculture to develop Linezolid resistance at 0.25 times MIC. It is filed as functional.

≈ marks a conversion by molar mass, not a printed value. Calls of active or inactive are those of the source. No cut-off for these calls is given here.

Broadly, the MIC is the lowest concentration found to suppress growth.

For `CC(=O)O[C@H]1C[C@@]2(C)[C@@H](C[C@@H](O)[C@H]3[C@@]4(C)CC[C@@H](O)[C@@H](C)[C@@H]4CC[C@@]32C)/C1=C(\CCC=C(C)C)C(=O)O`, in assay [1], the inhibition entry is “Active”. In addition, the result in [2], in [3] and in assay [4] was Active.
As to `CO[C@H]1/C=C/O[C@@]2(C)Oc3c(C)c(O)c4c(O)c(c(/C=N/N5CCN(C)CC5)c(O)c4c3C2=O)NC(=O)/C(C)=C\C=C\[C@H](C)[C@H](O)[C@@H](C)[C@@H](O)[C@@H](C)[C@H](OC(C)=O)[C@@H]1C`, the inhibition result in assay [1] is “Active”. In addition, the outcome in assay [3] and in assay [4] was Active.
Turning to `O=C(O)c1cn(C2CC2)c2cc(N3CCNCC3)c(F)cc2c1=O` [CIPROFLOXACIN], the Time in [5] worked out at 14 days.
`CC(=O)NC[C@H]1CN(c2ccc(N3CCOCC3)c(F)c2)C(=O)O1` [LINEZOLID]: the result in assay [6] and in assay [3] was Active. The MIC in assay [7] was 32 µg/mL (≈ 94.9 µM); in [8], 32 µg/mL (≈ 94.9 µM); in assay [9], 32 µg/mL (≈ 94.9 µM); in assay [10], 32 µg/mL (≈ 94.9 µM); in assay [11] it was 16 µg/mL (≈ 47.4 µM); in assay [12], 32 µg/mL (≈ 94.9 µM).
As for `CO[C@@H]1[C@@H](OC(N)=O)[C@@H](O)[C@H](Oc2ccc3c(O)c(NC(=O)c4ccc(O)c(CC=C(C)C)c4)c(=O)oc3c2C)OC1(C)C` [NOVOBIOCIN], in assay [5], the Time was determined as 14 days.
Same read-out and setting: as for `CN(C)[C@@H]1C(O)=C(C(N)=O)C(=O)[C@@]2(O)C(O)=C3C(=O)c4c(O)cccc4[C@@](C)(O)[C@H]3C[C@@H]12` [TETRACYCLINE], the figure is 14 days.
Take GENTAMICIN: the TIME in assay [13] was determined as 336 h.
